Laboratory results: ChEMBL document CHEMBL5385902, “Synthesis of urea and thiourea derivatives of C20-epi-aminosalinomycin and their activity against Trypanosoma brucei” (Eur J Med Chem, 2023)
Converted amounts (≈) assume the structure as drawn. The source made the active and inactive calls. No cut-off for these calls is given here.

How the values were obtained:
Trypanosoma brucei [1] = assay: Trypanocidal activity against bloodstream form of Trypanosoma brucei 427-221a assessed as parasite killing incubated for 24 hrs by microscopic analysis; assay type: functional
In short: (§1)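 Bloodstream-form T. brucei 427-221a seeded at 1 × 10^4 mL^-1 or HL-60 cells at 5 × 10^4 mL^-1 in Baltz medium with 16.7% heat-inactivated bovine serum, 0.9% DMSO, 10-fold dilutions 100 μM to 100 nM; 37 °C, 5% CO2. MIC, concentration killing all cells, determined microscopically. Possible values 100 μM down to […].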

Trypanosoma brucei [2] = assay: Trypanocidal activity against bloodstream form of Trypanosoma brucei 427-221a assessed as inhibition of parasite growth incubated for 24 hrs and measured at 48 hrs following resazurin challenge by resazurin assay; assay type: functional; conditions: time 72 hrs
In short: (§2)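 Bloodstream-form T. brucei 427-221a (1 × 10^4 mL^-1) or HL-60 cells (5 × 10^4 mL^-1) in Baltz medium with 16.7% heat-inactivated bovine serum, 0.9% DMSO, 10-fold dilutions 100 μM to 100 nM; 37 °C, 5% CO2, 24 h. Resazurin then added, 48 h more; absorbance 570 nm, reference 630 nm. GI50 by linear interpolation; mean and SD of three independent experiments.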

[3] = Cytotoxicity against human HL-60 cells assessed as cell killing incubated for 24 hrs by microscopic analysis; assay type: toxicity, cell-based; conditions: read-out: MIC; in short: as §1
[4] = Cytotoxicity against human HL-60 cells assessed as inhibition of cell growth incubated for 24 hrs and measured at 48 hrs following resazurin challenge by resazurin assay; assay type: toxicity, cell-based; in short: as §2
[5] = Selectivity index, ratio of MIC for cytotoxicity against human HL60 cells to MIC for Trypanocidal activity against bloodstream form of Trypanosoma brucei 427-221a; assay type: toxicity, cell-based; conditions: read-out: Selectivity Index
[6] = Selectivity index, ratio of GI50 for cytotoxicity against human HL60 cells to GI50 for Trypanocidal activity against bloodstream form of Trypanosoma brucei 427-221a; assay type: toxicity, cell-based; conditions: read-out: RatioGI50
In short: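 Ratio of HL-60 GI50 to T. brucei GI50. Both from the resazurin assay in Baltz medium with 16.7% heat-inactivated bovine serum and 0.9% DMSO, 10-fold dilutions 100 μM to 100 nM, 24 h then 48 h with resazurin. GI50 by linear interpolation, three independent experiments.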

Trypanosoma brucei [7] = assay: Trypanocidal activity against bloodstream form of Trypanosoma brucei 427-221a assessed as increase in cell swelling activity at 100 uM measured every 10 min for 60 mins by light scattering method; assay type: functional, organism-based
In short: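 Light-scattering cell-volume assay. 1 × 10^7 bloodstream-form T. brucei 427-221a in 200 μL Baltz medium with 100 μM compound and 0.9% DMSO; controls with DMSO only. Absorbance at 490 nm read every 10 min for 60 min; falling absorbance indicates cell swelling. Rate constant k of the absorbance decrease derived. Means of three independent experiments.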

SMILES	MIC (Trypanosoma brucei [1]) [µM]	GI50 (Trypanosoma brucei [2]) [µM]	MCC at 24 h [3] [µM]	GI50 at 72 h [4] [µM]	selectivity ratio [5]	selectivity ratio [6]	Activity (Trypanosoma brucei [7])
CC[C@@H](C(=O)[C@@H](C)[C@@H](O)[C@H](C)[C@@H]1O[C@@H]([C@@H](CC)C(=O)O)CC[C@@H]1C)[C@H]1O[C@]2(C=C[C@H](NC(=O)Nc3ccccc3)[C@]3(CC[C@@](C)([C@H]4CC[C@](O)(CC)[C@H](C)O4)O3)O2)[C@H](C)C[C@@H]1C	10 (≈ 8.69 µg/mL)	2.9	100	44.9	10	15.5	
CCNC(=O)N[C@H]1C=C[C@]2(O[C@H]([C@@H](CC)C(=O)[C@@H](C)[C@@H](O)[C@H](C)[C@@H]3O[C@@H]([C@@H](CC)C(=O)O)CC[C@@H]3C)[C@@H](C)C[C@H]2C)O[C@@]12CC[C@@](C)([C@H]1CC[C@](O)(CC)[C@H](C)O1)O2	10 (≈ 8.21 µg/mL)	3.2	100	42	10	13.1	
C=CCNC(=S)N[C@H]1C=C[C@]2(O[C@H]([C@@H](CC)C(=O)[C@@H](C)[C@@H](O)[C@H](C)[C@@H]3O[C@@H]([C@@H](CC)C(=O)O)CC[C@@H]3C)[C@@H](C)C[C@H]2C)O[C@@]12CC[C@@](C)([C@H]1CC[C@](O)(CC)[C@H](C)O1)O2	1 (≈ 0.849 µg/mL)	0.31	100	15.1	100	48.7	
CC[C@@H](C(=O)[C@@H](C)[C@@H](O)[C@H](C)[C@@H]1O[C@@H]([C@@H](CC)C(=O)O)CC[C@@H]1C)[C@H]1O[C@]2(C=C[C@H](NC(=O)NCCCCl)[C@]3(CC[C@@](C)([C@H]4CC[C@](O)(CC)[C@H](C)O4)O3)O2)[C@H](C)C[C@@H]1C	10 (≈ 8.7 µg/mL)	2.3	100	18.1	10	7.9	
CC[n+]1c(-c2ccccc2)c2cc(N)ccc2c2ccc(N)cc21 [HOMIDIUM BROMIDE]	10	0.087	10	6.4	1	73.6	
CCCCNC(=O)N[C@H]1C=C[C@]2(O[C@H]([C@@H](CC)C(=O)[C@@H](C)[C@@H](O)[C@H](C)[C@@H]3O[C@@H]([C@@H](CC)C(=O)O)CC[C@@H]3C)[C@@H](C)C[C@H]2C)O[C@@]12CC[C@@](C)([C@H]1CC[C@](O)(CC)[C@H](C)O1)O2	1 (≈ 0.849 µg/mL)	0.36	100	19.8	100	55	Active
CCNC(=S)N[C@H]1C=C[C@]2(O[C@H]([C@@H](CC)C(=O)[C@@H](C)[C@@H](O)[C@H](C)[C@@H]3O[C@@H]([C@@H](CC)C(=O)O)CC[C@@H]3C)[C@@H](C)C[C@H]2C)O[C@@]12CC[C@@](C)([C@H]1CC[C@](O)(CC)[C@H](C)O1)O2	1 (≈ 0.837 µg/mL)	0.33	100	18.5	100	56.1	
CC[C@@H](C(=O)[C@@H](C)[C@@H](O)[C@H](C)[C@@H]1O[C@@H]([C@@H](CC)C(=O)O)CC[C@@H]1C)[C@H]1O[C@]2(C=C[C@H](N)[C@]3(CC[C@@](C)([C@H]4CC[C@](O)(CC)[C@H](C)O4)O3)O2)[C@H](C)C[C@@H]1C	10 (≈ 7.5 µg/mL)	3.3	100	83.2	10	25.2	inactive
C=CCNC(=O)N[C@H]1C=C[C@]2(O[C@H]([C@@H](CC)C(=O)[C@@H](C)[C@@H](O)[C@H](C)[C@@H]3O[C@@H]([C@@H](CC)C(=O)O)CC[C@@H]3C)[C@@H](C)C[C@H]2C)O[C@@]12CC[C@@](C)([C@H]1CC[C@](O)(CC)[C@H](C)O1)O2	10 (≈ 8.33 µg/mL)	3.2	100	38.3	10	12	
CC[C@@H](C(=O)[C@@H](C)[C@@H](O)[C@H](C)[C@@H]1O[C@@H]([C@@H](CC)C(=O)O)CC[C@@H]1C)[C@H]1O[C@]2(C=C[C@H](NC(=O)Nc3cccc4ccccc34)[C@]3(CC[C@@](C)([C@H]4CC[C@](O)(CC)[C@H](C)O4)O3)O2)[C@H](C)C[C@@H]1C	10 (≈ 9.19 µg/mL)	1.9	100	13.5	10	7.1	
Cc1ccc(C(=O)Nc2ccc(S(=O)(=O)O)c3cc(S(=O)(=O)O)cc(S(=O)(=O)O)c23)cc1NC(=O)c1cccc(NC(=O)Nc2cccc(C(=O)Nc3cc(C(=O)Nc4ccc(S(=O)(=O)O)c5cc(S(=O)(=O)O)cc(S(=O)(=O)O)c45)ccc3C)c2)c1 [SURAMIN]	0.1 (≈ 0.13 µg/mL)	0.039	> 100	> 100	> 1000	> 2560	
CC[C@@H](C(=O)[C@@H](C)[C@@H](O)[C@H](C)[C@@H]1O[C@@H]([C@@H](CC)C(=O)O)CC[C@@H]1C)[C@H]1O[C@]2(C=C[C@H](NC(=O)NCCCl)[C@]3(CC[C@@](C)([C@H]4CC[C@](O)(CC)[C@H](C)O4)O3)O2)[C@H](C)C[C@@H]1C	10 (≈ 8.56 µg/mL)	3.2	100	38.5	10	12	
CCCCCCCCNC(=O)N[C@H]1C=C[C@]2(O[C@H]([C@@H](CC)C(=O)[C@@H](C)[C@@H](O)[C@H](C)[C@@H]3O[C@@H]([C@@H](CC)C(=O)O)CC[C@@H]3C)[C@@H](C)C[C@H]2C)O[C@@]12CC[C@@](C)([C@H]1CC[C@](O)(CC)[C@H](C)O1)O2	1 (≈ 0.905 µg/mL)	0.27	10	6.3	10	23.3	
CCCNC(=O)N[C@H]1C=C[C@]2(O[C@H]([C@@H](CC)C(=O)[C@@H](C)[C@@H](O)[C@H](C)[C@@H]3O[C@@H]([C@@H](CC)C(=O)O)CC[C@@H]3C)[C@@H](C)C[C@H]2C)O[C@@]12CC[C@@](C)([C@H]1CC[C@](O)(CC)[C@H](C)O1)O2	10 (≈ 8.35 µg/mL)	2.9	100	36.7	10	12.7	
CC[C@@H](C(=O)[C@@H](C)[C@@H](O)[C@H](C)[C@@H]1O[C@@H]([C@@H](CC)C(=O)O)CC[C@@H]1C)[C@H]1O[C@]2(C=C[C@H](NC(=O)NCc3ccccc3)[C@]3(CC[C@@](C)([C@H]4CC[C@](O)(CC)[C@H](C)O4)O3)O2)[C@H](C)C[C@@H]1C	10 (≈ 8.83 µg/mL)	1.5	100	16.7	10	11.1	
